In ChEMBL document CHEMBL1212742 (2010):
Values after ≈ are worked out from the molar mass of the structure shown.

Assays:
Format in all cases: functional
[1] = system: Mycobacterium tuberculosis; assay: Antimicrobial activity against Mycobacterium tuberculosis 16C14 harboring embB445 CAG-CGG(Gln-Arg) mutation in embCAB gene after 4 weeks by Bactec 460TB method
Procedure, shortened: (§1)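 EMB MIC by radiometric Bactec 460TB liquid method for clones from strain 210. The clones were selected on 7H10 containing 8, 16 or 32 µg/ml EMB final (~10^9 cells plated, 37°C, 4 weeks), then subcultured in 7H9 without EMB before MIC testing. embCAB was genotyped.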

[2] = system: Mycobacterium tuberculosis; assay: Antimicrobial activity against Mycobacterium tuberculosis 16C16 harboring embB1024 GAC-AAC(Asp-Asn) mutation in embCAB gene after 4 weeks by 7H agar proportion method
Procedure, shortened: (§2)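 EMB MIC by 7H10 agar proportion for clones selected from M. tuberculosis strain 210. About 10^9 cells from liquid culture (OD600 ~1.5, resuspended in 7H9) were plated on 7H10 with EMB at 8, 16 or 32 µg/ml final, incubated 37°C for 4 weeks. Colonies were subcultured in EMB-free 7H9 before testing, and embCAB was genotyped.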

[3] = system: Mycobacterium tuberculosis; assay: Antimicrobial activity against Mycobacterium tuberculosis 32C2 harboring embB497 CAG-CGG(Gln-Arg) mutation in embCAB gene after 4 weeks by Bactec 460TB method; procedure, shortened: as §1
[4] = system: Mycobacterium tuberculosis; assay: Antimicrobial activity against Mycobacterium tuberculosis NJT210GCC harboring embB406 GGC-GCC(Gly-Ala) mutation in embB gene after 4 weeks
Procedure, shortened: (§3)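 Isogenic embB mutants made by allelic exchange in strain 210. PCR-built fragments carried the codon of interest; double-crossover colonies were screened by molecular beacon assay and confirmed by direct embB sequencing. MICs of EMB, INH and RIF were determined by radiometric Bactec 460TB and 7H10 agar proportion, alongside parent 210.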

[5] = system: Mycobacterium tuberculosis; assay: Antimicrobial activity against Mycobacterium tuberculosis 8C7 harboring embB445 CAG-CGG(Gln-Arg) mutation in embCAB gene after 4 weeks by Bactec 460TB method; procedure, shortened: as §1
[6] = system: Mycobacterium tuberculosis; assay: Antimicrobial activity against Mycobacterium tuberculosis 16C7 harboring embB445 CAG-CGG(Gln-Arg) mutation in embCAB gene after 4 weeks by Bactec 460TB method; procedure, shortened: as §1
[7] = system: Mycobacterium tuberculosis; assay: Antimicrobial activity against Mycobacterium tuberculosis 8C5 harboring embC13 CGG-CTG(Arg-Leu) mutation in embCAB gene after 4 weeks by 7H agar proportion method; procedure, shortened: as §2
[8] = system: Mycobacterium tuberculosis; assay: Antimicrobial activity against Mycobacterium tuberculosis 32C1 harboring embB445 CAG-CGG(Gln-Arg) mutation in embCAB gene after 4 weeks by 7H agar proportion method; procedure, shortened: as §2
[9] = system: Mycobacterium tuberculosis; assay: Antimicrobial activity against Mycobacterium tuberculosis NJT210TGC harboring embB406 GGC-TGC(Gly-Cys) mutation in embB gene after 4 weeks; procedure, shortened: as §3
[10] = system: Mycobacterium tuberculosis; assay: Antimicrobial activity against Mycobacterium tuberculosis 16C16 harboring embB1024 GAC-AAC(Asp-Asn) mutation in embCAB gene after 4 weeks by Bactec 460TB method; procedure, shortened: as §1
[11] = system: Mycobacterium tuberculosis; assay: Antimicrobial activity against Mycobacterium tuberculosis NJT210GAC harboring embB406 GGC-GAC(Gly-Asp) mutation in embB gene after 4 weeks; procedure, shortened: as §3
[12] = system: Mycobacterium tuberculosis; assay: Antimicrobial activity against Mycobacterium tuberculosis 16C15 harboring embB497 CAG-CGG(Gln-Arg) mutation in embCAB gene after 4 weeks by Bactec 460TB method; procedure, shortened: as §1
[13] = system: Mycobacterium tuberculosis; assay: Antimicrobial activity against Mycobacterium tuberculosis 16C11 harboring embB397 CCG-TCG(Pro-Ser) mutation in embCAB gene after 4 weeks by Bactec 460TB method; procedure, shortened: as §1
[14] = system: Mycobacterium tuberculosis; assay: Antimicrobial activity against Mycobacterium tuberculosis 16C14 harboring embB445 CAG-CGG(Gln-Arg) mutation in embCAB gene after 4 weeks by 7H agar proportion method; procedure, shortened: as §2
[15] = system: Mycobacterium tuberculosis; assay: Antimicrobial activity against Mycobacterium tuberculosis 32C5 harboring embB324 GGC-CGC(Gly-Arg) mutation in embCAB gene after 4 weeks by Bactec 460TB method; procedure, shortened: as §1
[16] = system: Mycobacterium tuberculosis; assay: Antimicrobial activity against Mycobacterium tuberculosis 8C7 harboring embB445 CAG-CGG(Gln-Arg) mutation in embCAB gene after 4 weeks by 7H agar proportion method; procedure, shortened: as §2
[17] = system: Mycobacterium tuberculosis; assay: Antimicrobial activity against Mycobacterium tuberculosis 16C11 harboring embB397 CCG-TCG(Pro-Ser) mutation in embCAB gene after 4 weeks by 7H agar proportion method; procedure, shortened: as §2
[18] = system: Mycobacterium tuberculosis; assay: Antimicrobial activity against Mycobacterium tuberculosis harboring mutation in embB306 gene after 4 weeks
[19] = system: Mycobacterium tuberculosis; assay: Antimicrobial activity against Mycobacterium tuberculosis NJT210CGG harboring embB497 CAG-CGG(Gln-Arg) mutation in embB gene after 4 weeks; procedure, shortened: as §3
[20] = system: Mycobacterium tuberculosis; assay: Antimicrobial activity against Mycobacterium tuberculosis 16C9 harboring embB497 CAG-CGG(Gln-Arg) mutation in embCAB gene after 4 weeks by Bactec 460TB method; procedure, shortened: as §1
[21] = system: Mycobacterium tuberculosis; assay: Antimicrobial activity against Mycobacterium tuberculosis 8C5 harboring embC13 CGG-CTG(Arg-Leu) mutation in embCAB gene after 4 weeks by Bactec 460TB method; procedure, shortened: as §1
[22] = system: Mycobacterium tuberculosis; assay: Antimicrobial activity against Mycobacterium tuberculosis NJT210TCC harboring embB406 GGC-TCC(Gly-Ser) mutation in embB gene after 4 weeks; procedure, shortened: as §3
[23] = system: Mycobacterium tuberculosis; assay: Antimicrobial activity against Mycobacterium tuberculosis 32C3 harboring embB497 CAG-CGG(Gln-Arg) mutation in embCAB gene after 4 weeks by Bactec 460TB method; procedure, shortened: as §1
[24] = system: Mycobacterium tuberculosis; assay: Antimicrobial activity against Mycobacterium tuberculosis 32C4 harboring embB497 CAG-CGG(Gln-Arg) mutation in embCAB gene after 4 weeks by Bactec 460TB method
[25] = system: Mycobacterium tuberculosis; assay: Antimicrobial activity against Mycobacterium tuberculosis 32C5 harboring embB324 GGC-CGC(Gly-Arg) mutation in embCAB gene after 4 weeks by 7H agar proportion method; procedure, shortened: as §2
[26] = system: Mycobacterium tuberculosis; assay: Antimicrobial activity against Mycobacterium tuberculosis 32C1 harboring embB445 CAG-CGG(Gln-Arg) mutation in embCAB gene after 4 weeks by Bactec 460TB method; procedure, shortened: as §1

CC[C@@H](CO)NCCN[C@@H](CC)CO [ETHAMBUTOL]
MIC [1]: 8 µg/mL (≈ 39.2 µM)
MIC [2]: 8 µg/mL (≈ 39.2 µM)
MIC [3]: 12 µg/mL (≈ 58.7 µM)
MIC [4]: 7 µg/mL (≈ 34.3 µM)
MIC [5]: 2 µg/mL (≈ 9.79 µM)
MIC [6]: 8 µg/mL (≈ 39.2 µM)
MIC [7]: 8 µg/mL (≈ 39.2 µM)
MIC [8]: 6 µg/mL (≈ 29.4 µM)
MIC [9]: 7 µg/mL (≈ 34.3 µM)
MIC [10]: 3 µg/mL (≈ 14.7 µM)
MIC [11]: 7 µg/mL (≈ 34.3 µM)
MIC [12]: 12 µg/mL (≈ 58.7 µM)
MIC [13]: 5 µg/mL (≈ 24.5 µM)
MIC [14]: 16 µg/mL (≈ 78.3 µM)
MIC [15]: 8 µg/mL (≈ 39.2 µM)
MIC [16]: 4 µg/mL (≈ 19.6 µM)
MIC [17]: 8 µg/mL (≈ 39.2 µM)
MIC [18]: >20 µg/mL
MIC [19]: 12 µg/mL (≈ 58.7 µM)
MIC [20]: 12 µg/mL (≈ 58.7 µM)
MIC [21]: 4 µg/mL (≈ 19.6 µM)
MIC [22]: 6 µg/mL (≈ 29.4 µM)
MIC [23]: 12 µg/mL (≈ 58.7 µM)
MIC [24]: 4 µg/mL (≈ 19.6 µM)
MIC [25]: 8 µg/mL (≈ 39.2 µM)
MIC [26]: 2 µg/mL (≈ 9.79 µM)

NNC(=O)c1ccncc1 [ISONIAZID]
MIC [4]: 0.05 µg/mL (≈ 0.365 µM)
MIC [9]: 0.05 µg/mL (≈ 0.365 µM)
MIC [11]: 0.05 µg/mL (≈ 0.365 µM)
MIC [19]: 0.05 µg/mL (≈ 0.365 µM)
MIC [22]: 0.05 µg/mL (≈ 0.365 µM)

CO[C@H]1/C=C/O[C@@]2(C)Oc3c(C)c(O)c4c(O)c(c(/C=N/N5CCN(C)CC5)c(O)c4c3C2=O)NC(=O)/C(C)=C\C=C\[C@H](C)[C@H](O)[C@@H](C)[C@@H](O)[C@@H](C)[C@H](OC(C)=O)[C@@H]1C [RIFAMPIN]
MIC [4]: 0.05 µg/mL (≈ 0.0608 µM)
MIC [9]: 0.05 µg/mL (≈ 0.0608 µM)
MIC [11]: 0.05 µg/mL (≈ 0.0608 µM)
MIC [19]: 0.05 µg/mL (≈ 0.0608 µM)
MIC [22]: 0.05 µg/mL (≈ 0.0608 µM)
